Assay results reported in ChEMBL document CHEMBL1123677, “Structure-activity studies of 5-[[4-(4,5-dihydro-2-oxazolyl) phenoxy]alkyl]-3-methylisoxazoles: inhibitors of picornavirus uncoating” (J Med Chem, 1987).
≈ marks a conversion by molar mass, not a printed value.

Assays:
[1] = system: rhinovirus A25; test: Expanded antirhinoviral activity against the rhinovirus serotype 25; type: functional; conditions: Rhinovirus A
How it was run: (§1)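 Selected compounds were tested across a 15-serotype rhinovirus panel: the five secondary serotypes plus 10 more. An MIC was recorded for each serotype. MIC80, the concentration inhibiting 80% of serotypes tested, was also derived from this panel.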

[2] = system: rhinovirus A2; test: Antiviral activity determined by ability to inhibit the HRV-2( human rhinovirus type -2) virus by plaque reduction assay in vitro; type: functional; conditions: Rhinovirus A
How it was run: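 Plaque reduction assay against human rhinovirus type 2 (HRV-2), following an earlier reported method. The value is the MIC, the minimum inhibitory concentration.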

[3] = system: Human rhinovirus 1A; test: Expanded antirhinoviral activity against the rhinovirus serotype 1A; type: functional; how it was run: as §1
[4] = system: rhinovirus B14; test: Expanded antirhinoviral activity against the rhinovirus serotype 14; type: functional, human rhinovirus type 14; conditions: Rhinovirus B; how it was run: as §1
[5] = system: rhinovirus A89; test: Expanded antirhinoviral activity against the rhinovirus serotype 89; type: functional, human rhinovirus type 89; conditions: Rhinovirus A; how it was run: as §1
[6] = Partition coefficient (logP); type: physicochemical; conditions: octanol/water
[7] = system: rhinovirus A22; test: Expanded antirhinoviral activity against the rhinovirus serotype 22; type: functional; conditions: Rhinovirus A; how it was run: as §1
[8] = system: rhinovirus A41; test: Expanded antirhinoviral activity against the rhinovirus serotype 41; type: functional; conditions: Rhinovirus A; how it was run: as §1
[9] = system: rhinovirus B6; test: Expanded antirhinoviral activity against the rhinovirus serotype 6; type: functional; conditions: Rhinovirus B; how it was run: as §1
[10] = system: Human rhinovirus sp.; test: Mean of MIC's was determined for the five types of virus like HRV-2, HRV-1A,HRV-22,HRV-41 and HRV-50; type: functional
How it was run: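 MIC measured by plaque reduction against HRV-2 first. The value is the mean of the MICs across these five serotypes.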

[11] = system: rhinovirus A21; test: Expanded antirhinoviral activity against the rhinovirus serotype 21; type: functional; conditions: Rhinovirus A; how it was run: as §1
[12] = system: rhinovirus A30; test: Expanded antirhinoviral activity against the rhinovirus serotype 30; type: functional; conditions: Rhinovirus A; how it was run: as §1
[13] = system: rhinovirus A67; test: Expanded antirhinoviral activity against the rhinovirus serotype 67; type: functional; conditions: Rhinovirus A; how it was run: as §1
[14] = system: rhinovirus A2; test: Expanded antirhinoviral activity against the rhinovirus serotype 2; type: functional, human rhinovirus type 2; conditions: Rhinovirus A; how it was run: as §1
[15] = system: rhinovirus A2; test: Antirhinovirus activity was assessed and the maximum testable concentration that causes no apparent effects on the cell monolayers was determined against HRV-2 virus in vitro.; type: functional, human rhinovirus type 2
[16] = system: human rhinovirus (15-serotype panel); test: Antirhinovirus activity was determined by the ability to inhibit the growth of 80% of a panel of 15 human rhinovirus serotypes
[17] = system: rhinovirus A1B; test: Expanded antirhinoviral activity against the rhinovirus serotype 1B; type: functional, human rhinovirus type 1b; conditions: Rhinovirus A; how it was run: as §1
[18] = system: rhinovirus A15; test: Expanded antirhinoviral activity against the rhinovirus serotype 15; type: functional; conditions: Rhinovirus A; how it was run: as §1
[19] = system: rhinovirus B86; test: Expanded antirhinoviral activity against the rhinovirus serotype 86; type: functional; conditions: Rhinovirus B; how it was run: as §1
[20] = system: rhinovirus A50; test: Expanded antirhinoviral activity against the rhinovirus serotype 50; type: functional; conditions: Rhinovirus A; how it was run: as §1

In the case of `Cc1cc(CCCCCOc2ccc(C3=NCCO3)cc2[N+](=O)[O-])on1`, the MIC [1] is reported as 1.9 µM (≈ 0.683 µg/mL), the MIC [2] is reported as 0.04 µM (≈ 0.0144 µg/mL) and the MIC [3] is reported as 0.9 µM (≈ 0.323 µg/mL). It also gave an MIC [4] of 1.8 µM (≈ 0.647 µg/mL), an MIC [5] of 0.06 µM (≈ 0.0216 µg/mL) and a logP [6] of 3.49. It also gave an MIC [7] of 0.1 µM (≈ 0.0359 µg/mL), an MIC [8] of 2 µM (≈ 0.719 µg/mL) and an MIC [9] of 1.6 µM (≈ 0.575 µg/mL). It also gave an MIC [10] of 0.7 µM (≈ 0.252 µg/mL), an MIC [11] of 0.06 µM (≈ 0.0216 µg/mL) and an MIC [12] of 0.1 µM (≈ 0.0359 µg/mL). It also gave an MIC [13] of 0.2 µM (≈ 0.0719 µg/mL), an MIC [14] of 0.06 µM (≈ 0.0216 µg/mL) and an MTL [15] of 3.9 µM. The MIC80 [16] was 1.8 µM (≈ 0.647 µg/mL), the MIC [17] was 0.2 µM (≈ 0.0719 µg/mL) and the MIC [18] was 0.3 µM (≈ 0.108 µg/mL). For the same compound, the MIC [19] was 2 µM (≈ 0.719 µg/mL) and the MIC [20] was 0.2 µM (≈ 0.0719 µg/mL).
